Assay results taken from ChEMBL document CHEMBL2440062, “New nucleotide-competitive non-nucleoside inhibitors of terminal deoxynucleotidyl transferase: discovery, characterization, and crystal structure in complex with the target” (J Med Chem, 2013).
The source made the active and inactive calls. The calls are words filed in the database; no cut-off is given here.

Columns and labels:
HeLa [1] = test: Induction of apoptosis in TdT-deficient human HeLa cells assessed as caspase-3 cleavage by Western blot analysis; format: cell-based
Method in brief: (§1)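 1 × 10^6 cells were incubated with or without compound, then lysed in cold buffer (50 mM Tris, 150 mM NaCl, 10 mM EDTA, 1% Triton) with protease inhibitors. Equal protein was run on 8–12% SDS-PAGE and blotted to nitrocellulose. Membranes were probed overnight at 4 °C with antibodies to cyclin E2, cyclin A, p53 or caspase 3, detected by HRP/ECL, and normalized to actin by densitometry.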

MOLT-4 [2] = test: Induction of apoptosis in human MOLT4 cells overexpressing TdT assessed as caspase-3 cleavage by Western blot analysis; format: functional, cell-based; method in brief: as §1
MOLT-4 [3] = test: Upregulation of p53 protein expression in human MOLT4 cells overexpressing TdT at IC50 after 30 hrs by Western blot analysis; format: functional, cell-based; method in brief: as §1
MOLT-4 [4] = test: Downregulation of cyclin A protein expression in human MOLT4 cells overexpressing TdT at 30 uM by Western blot analysis; format: functional, cell-based; method in brief: as §1
HeLa [5] = test: Cell cycle arrest in TdT-deficient human HeLa cells at 30 uM after 24 hrs by propidium iodide staining-based FACS flow cytometric analysis; format: ADME
Method in brief: (§2)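 Cells at 2.5 × 10^5 cells/mL were treated 24 h with compound or vehicle. They were washed in PBS, trypsinized, and stained 30 min at 4 °C in the dark with 0.1% sodium citrate, 0.1% Triton X-100 and propidium iodide. Analysis was by FACScan flow cytometry, giving the percentage of cells in G0/G1, S and G2/M.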

MOLT-4 [6] = test: Cell cycle arrest in human MOLT4 cells overexpressing TdT assessed as decrease of cells in G1 phase at 30 uM after 24 hrs by propidium iodide staining-based FACS flow cytometric analysis relative to vehicle-treated control; format: functional; parameters: scale not given: the % may be the effect or the level left; method in brief: as §2
MOLT-4 [7] = test: Cell cycle arrest in human MOLT4 cells overexpressing TdT assessed as accumulation at S phase at 30 uM after 24 hrs by propidium iodide staining-based FACS flow cytometric analysis relative to vehicle-treated control; format: functional; method in brief: as §2
HeLa [8] = test: Cytotoxicity against TdT-deficient human HeLa cells assessed as growth inhibition after 24 to 48 hrs by MTT assay; format: cell-based
Method in brief: (§3)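 MOLT-4 cells were grown in RPMI-1640 and HeLa cells in DMEM, with 10% FCS at 37 °C. Cells were seeded at 10^5 per well, given 24 h to attach, then exposed to compounds (0.1–100 range) for 24 or 48 h. MTT at 1 mg/mL was added for 2 h at 37 °C, formazan was dissolved in DMSO, and absorbance read at 550 nm versus 0.5% DMSO vehicle. IC50 was obtained by regression, in triplicate.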

MOLT-4 [9] = test: Cytotoxicity against human MOLT4 cells overexpressing TdT assessed as growth inhibition after 24 to 48 hrs by MTT assay; format: functional, cell-based; method in brief: as §3
DNA polymerase beta = DNA polymerase beta (Homo sapiens, UniProt P06746); test: Inhibition of human recombinant DNA polymerase beta
[10] = target: T1, DNA polymerase lambda (Homo sapiens) (UniProt Q9UGP5); test: Inhibition of human recombinant full length DNA polymerase lambda TdT-like activity using [3H]dNTP as substrate after 10 mins by scintillation counting analysis
T1 sequence (whole entry): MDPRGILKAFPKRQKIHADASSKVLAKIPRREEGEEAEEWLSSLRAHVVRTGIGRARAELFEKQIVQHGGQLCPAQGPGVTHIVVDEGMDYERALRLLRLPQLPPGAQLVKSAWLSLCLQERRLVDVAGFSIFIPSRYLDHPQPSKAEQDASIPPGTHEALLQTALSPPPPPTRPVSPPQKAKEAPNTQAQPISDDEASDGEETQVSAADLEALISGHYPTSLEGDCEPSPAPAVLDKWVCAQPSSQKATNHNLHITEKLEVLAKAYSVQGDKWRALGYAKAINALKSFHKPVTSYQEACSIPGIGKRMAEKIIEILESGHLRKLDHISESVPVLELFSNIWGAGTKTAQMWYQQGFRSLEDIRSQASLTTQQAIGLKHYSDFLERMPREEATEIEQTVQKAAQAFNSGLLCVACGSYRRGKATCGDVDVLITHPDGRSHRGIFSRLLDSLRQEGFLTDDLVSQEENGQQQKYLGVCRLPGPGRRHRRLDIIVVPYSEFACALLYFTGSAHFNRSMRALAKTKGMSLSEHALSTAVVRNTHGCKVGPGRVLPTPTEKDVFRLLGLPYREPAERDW
Method in brief: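 Full-length recombinant human pol λ (>90% pure) was tested for template-independent activity. Acid-insoluble radioactivity was counted, and ID50 came from dose–response fitting.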

[11] = target: T1, DNA polymerase lambda (Homo sapiens); test: Inhibition of human recombinant full length DNA polymerase lambda using [3H]dTTP as substrate and 10 poly(dA)/oligo(dT) as template-primer after 15 mins by scintillation counting analysis
Method in brief: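 Recombinant full-length human pol λ at 50 nM was assayed with 0.2 μM poly(dA)/oligo(dT)10:1 (3′-OH ends) and 5 μM [3H]dTTP (5 Ci/mmol). Incubation was 15 min at 37 °C. TCA precipitates were scintillation counted.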

[12] = target: T2, DNA nucleotidylexotransferase (Homo sapiens, UniProt P04053); test: Inhibition of human recombinant TdT using [3H]dNTP as substrate after 10 mins by scintillation counting analysis
T2 sequence (P04053 whole entry): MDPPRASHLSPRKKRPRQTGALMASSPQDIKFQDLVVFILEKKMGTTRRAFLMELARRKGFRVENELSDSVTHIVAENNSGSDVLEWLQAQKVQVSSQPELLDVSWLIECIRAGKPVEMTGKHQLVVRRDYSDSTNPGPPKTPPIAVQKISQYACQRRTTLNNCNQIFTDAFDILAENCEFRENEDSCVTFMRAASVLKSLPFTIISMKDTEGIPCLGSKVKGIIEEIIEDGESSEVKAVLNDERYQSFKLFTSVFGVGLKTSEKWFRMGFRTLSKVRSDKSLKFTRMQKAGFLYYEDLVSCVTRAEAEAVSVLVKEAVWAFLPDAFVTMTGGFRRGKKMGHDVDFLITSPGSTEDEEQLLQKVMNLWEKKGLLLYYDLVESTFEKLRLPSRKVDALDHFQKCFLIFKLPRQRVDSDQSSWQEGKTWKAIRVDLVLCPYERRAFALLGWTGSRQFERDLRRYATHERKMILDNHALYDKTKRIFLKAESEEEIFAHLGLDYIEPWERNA
Method in brief: (§4)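 TdT was from Trevigen. TCA-precipitated radioactivity was counted. ID50 came from dose–response fitting. For kinetics, DNA or dNTP was varied at increasing inhibitor, and Ki was obtained via Cheng–Prusoff for a competitive model.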

Homo sapiens [13] = species: Homo sapiens; test: Binding affinity to human TdT/DNA/dNTP ternary complex
Method in brief: (§5)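 Association (kon) and dissociation (koff) rates measured for binding to binary enzyme–DNA and ternary enzyme–DNA–dNTP complexes of TdT.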

Homo sapiens [14] = species: Homo sapiens; test: Binding affinity to human TdT/DNA binary complex; method in brief: as §5
[15] = target: T2, DNA nucleotidylexotransferase; test: Non-competitive inhibition of human TdT using 3'-OH as substrate
[16] = target: T2, DNA nucleotidylexotransferase; test: Competitive inhibition of human TdT using TTP as substrate; method in brief: as §4
HeLa [17] = test: Downregulation of cyclin E protein expression in TdT-deficient human HeLa cells at 30 uM by Western blot analysis; format: ADME, cell-based; method in brief: as §1
MOLT-4 [18] = test: Downregulation of cyclin E protein expression in human MOLT4 cells overexpressing TdT at 30 uM by Western blot analysis; format: functional, cell-based; method in brief: as §1
HeLa [19] = test: Cell cycle arrest in TdT-deficient human HeLa cells assessed as decrease of cells in G2 phase at 30 uM after 24 hrs by propidium iodide staining-based FACS flow cytometric analysis relative to vehicle-treated control; format: ADME; parameters: scale not given: the % may be the effect or the level left; method in brief: as §2
HeLa [20] = test: Cell cycle arrest in TdT-deficient human HeLa cells assessed as accumulation at G1 phase at 30 uM after 24 hrs by propidium iodide staining-based FACS flow cytometric analysis relative to vehicle-treated control; format: ADME; method in brief: as §2
MOLT-4 [21] = test: Cell cycle arrest in human MOLT4 cells overexpressing TdT assessed as accumulation at G1 phase at 30 uM after 24 hrs by propidium iodide staining-based FACS flow cytometric analysis relative to vehicle-treated control; format: functional; method in brief: as §2
MOLT-4 [22] = test: Cell cycle arrest in human MOLT4 cells overexpressing TdT assessed as decrease of cells in G2 phase at 30 uM after 24 hrs by propidium iodide staining-based FACS flow cytometric analysis relative to vehicle-treated control; format: functional; parameters: scale not given: the % may be the effect or the level left; method in brief: as §2
MOLT-4 [23] = test: Downregulation of cyclin A protein expression in human MOLT4 cells overexpressing TdT at 30 to 50 uM by Western blot analysis; format: functional, cell-based; method in brief: as §1

Row | Compound | IC50 (DNA polymerase beta) | ID50 [10] | ID50 [11] | ID50 [12] | inhibition (Homo sapiens [13]) | inhibition (Homo sapiens [14]) | Ki [15] | Ki [16] | IC50 (HeLa [8]) | IC50 (MOLT-4 [9]) | also measured
1 | CCCn1cc(/C=C/C(=O)CC(=O)C(=O)O)c2ccccc21 | > 40 µM | > 40 µM | > 40 µM | 3.1 µM | – | – | – | – | > 40 µM | 50 µM | –
2 | O=C(/C=C/c1cc(C(=O)c2ccc(F)cc2)c[nH]1)CC(=O)C(=O)O | > 40 µM | 40 µM | > 40 µM | 0.58 µM | – | – | – | – | > 40 µM | > 40 µM | –
3 | N#Cc1ccc(C(=O)c2c[nH]c(/C=C/C(=O)CC(=O)C(=O)O)c2)cc1 | > 40 µM | 40 µM | > 40 µM | 1.1 µM | – | – | – | – | > 40 µM | > 40 µM | –
4 | CCOC(=O)C(=O)CC(=O)/C=C/c1cc(C(=O)c2ccc(C#N)cc2)c[nH]1 | > 40 µM | > 40 µM | > 40 µM | 4.7 µM | inactive | Active | 1.7 µM | 1.5 µM | > 40 µM | 30 µM | Activity (HeLa [1]): Non-toxic; Activity (MOLT-4 [2]): Active; Activity (MOLT-4 [3]): Active; Activity (MOLT-4 [23]): Active; Activity (HeLa [5]): Non-toxic; Activity (MOLT-4 [6]): 30%; Activity (MOLT-4 [7]): 44%
5 | O=C(/C=C/c1cc(C(=O)c2ccccc2F)c[nH]1)CC(=O)C(=O)O | > 40 µM | 27 µM | > 40 µM | 1.7 µM | inactive | Active | 0.4 µM | 0.5 µM | > 40 µM | 20 µM | –
6 | O=C(/C=C/c1cn(-c2ccc(O)cc2)c2ccccc12)CC(=O)C(=O)O | > 40 µM | > 40 µM | > 40 µM | 5.2 µM | – | – | – | – | > 40 µM | > 40 µM | –

The next lines start with results.

Row | IC50 (DNA polymerase beta) | ID50 [10] | ID50 [11] | ID50 [12] | inhibition (Homo sapiens [13]) | inhibition (Homo sapiens [14]) | Ki [15] | Ki [16] | Compound | IC50 (HeLa [8]) | IC50 (MOLT-4 [9]) | also measured
7 | 40 µM | > 40 µM | > 40 µM | 9.5 µM | – | – | – | – | O=C(/C=C/c1cc(C(=O)c2ccccc2)cn1Cc1ccc(F)cc1)CC(=O)C(=O)O | > 40 µM | 9 µM | Activity (HeLa [1]): Non-toxic; Activity (MOLT-4 [2]): Active; Activity (MOLT-4 [3]): Active; Activity (MOLT-4 [4]): Active; Activity (HeLa [5]): Non-toxic; Activity (MOLT-4 [6]): 30%; Activity (MOLT-4 [7]): 44%
8 | > 40 µM | > 40 µM | > 40 µM | 0.9 µM | inactive | Active | 0.5 µM | 0.45 µM | O=C(/C=C/c1cn(Cc2ccc(O)cc2)c2ccccc12)CC(=O)C(=O)O | > 40 µM | 20 µM | –
9 | > 40 µM | > 40 µM | > 40 µM | 26 µM | – | – | – | – | CCCCn1cc(/C=C/C(=O)CC(=O)C(=O)O)c2ccccc21 | 30 µM | 30 µM | Activity (HeLa [17]): Toxic; Activity (MOLT-4 [18]): Active; Activity (HeLa [19]): 10%; Activity (HeLa [20]): 20%; Activity (MOLT-4 [21]): 20%; Activity (MOLT-4 [22]): 10%
